From PubChem BioAssay
FN deposit inh = inhibitors of fibronectin matrix deposition, primary screen, AH1F cells, Alexa488-fibronectin fluorescence, plate reader; AH1F fibroblasts, overnight; inhibition, % at 12.6 µM; 350,000 compounds, 0.086% hits; AID 743247, 2014;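 active means mean inhibition across replicates of 30% or more, regardless of how many single replicates reach that level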;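 further: positive control wells lacked labelled fibronectin entirely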
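material = AH1F fibroblast monolayer depositing Alexa488-labelled fibronectin into matrix | amount = 10000 AH1F cells/well | buffer or medium = DMEM plus 2% serum, read in PBS | incubation = 1 h cell adhesion before compound, then overnight fibronectin incubation | detection = fluorescence at 485 nm excitation, 525 nm emission | evaluation = percent inhibition as loss of matrix-bound fibronectin fluorescence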
PGC1a acetyl inh = inhibitors of PGC1a acetylation signal, primary screen, cell-based, U2OS, AlphaScreen, inhibitor mode | AlphaScreen anti-acetyl-lysine; with virally co-expressed GCN5 acetyltransferase | inhibition, % at 15.6 µM | 350,000 compounds, 0.17% hits | AID 651687, 2012;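 active means every replicate shows inhibition of at least 40%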;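 further: 0% = neutral control wells and 100% = positive control wells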
FGF22 binding = binders of human FGF22 protein, primary screen, FGF22 synaptogenesis inhibitor project, biophysical, thermal shift, single point; activity (Tm shift, normalised), % at 9.99 µM; Fibroblast growth factor 22 (Homo sapiens), Q9HCT0; 340,000 compounds, 1.5% hits; recombinant FGF22 thermal shift, SYPRO orange fluorescence; percent of sucrose octasulfate shift, DMSO zero;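 active means mean Tm shift, scaled 0 neutral to 100 positive control, at about 1.3% or above, every replicate too, limit read from the data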
Target sequence (Q9HCT0 whole entry, looked up): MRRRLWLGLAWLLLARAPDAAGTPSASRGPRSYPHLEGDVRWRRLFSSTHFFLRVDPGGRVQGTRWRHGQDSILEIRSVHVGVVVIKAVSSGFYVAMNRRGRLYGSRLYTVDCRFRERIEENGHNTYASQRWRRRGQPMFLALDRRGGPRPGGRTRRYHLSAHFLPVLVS
Env fusion inh = inhibitors of HIV-1 Env-driven cell-cell fusion, primary screen, HeLa-JRFL effector, CEM21 target cells, luciferase; 360,000 compounds, 1.1% hits; inhibition, % at 12.3 µM; AID 651610, 2012;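 active means mean replicate inhibition score of at least 50 and every replicate individually at or above 50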;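 further: 0% = plate neutral controls and 100% = maraviroc near 300 nM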
EWS-Fli block = EWS/Fli-driven NR0B1 reporter inhibitors, primary screen, A673 cells, NR0B1 luciferase, luminescence, MLPCN library; viability-normalised; inhibition, % at 12.6 µM; 350,000 compounds, 0.67% hits; AID 651661, 2012;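 active means mean inhibition of at least 50% after viability correction, with every replicate also passing that limit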;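 further: firefly luciferase signal divided by Alamar Blue viability fluorescence both relative to DMSO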
PAX8 inh HTS = inhibitors of PAX8-driven TPO luciferase reporter, primary screen, RMG-I cells, single concentration | AID 652154, 2013 | SteadyGlo, 24 h | inhibition, % at 12.6 µM | 360,000 compounds, 1.2% hits;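 active means mean replicate inhibition at least 60% with every replicate also reaching 60%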;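 further: luciferase light reporting Pax8 driven TPO promoter activity; plate controls were median of neutral control wells for no effect and mitoxantrone controls for full effect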
* hit, by the source's call; ? = inconclusive; / = not tested or not shown; [ ] = remark or other dose. Rows were chosen to be rich in hits. Some 3.1% of all compounds tested hit in one or more screens of this group.

SMILES	FN deposit inh	PGC1a acetyl inh	FGF22 binding	Env fusion inh	EWS-Fli block	PAX8 inh HTS
COCC(=O)Nc1ccc2c(c1)OC[C@@H](C)N(Cc1cccnc1)C[C@@H](C)[C@@H](OC)CN(C)C2=O	-1	13	0	14[16.7 µM]	-4	-3
CN(C)CCCNC(=O)C[C@H]1CC[C@@H]2[C@@H](COc3ccc(NC(=O)c4cccc(F)c4)cc3C(=O)N2C)O1	3	2	0	-20[16.7 µM]	-14	-22
Cc1cc(C(C)(C)CC(C)(C)C)ccc1OCCOCC[N+](C)(C)Cc1ccccc1	-1	-35	-1	31	40	72*
c1ccc(OCc2nn3c(C4CCCCC4)nnc3s2)cc1	-2	7	/	63*	/	/
CCc1ccc([C@H]2[C@@H]3C(=O)C[C@@H]4C(=O)N(C)C(=O)[C@@H]4[C@@H]3CN2S(=O)(=O)c2ccc(C)cc2)cc1	-1	0	0	-14	-5	1
O=C(Nc1ccccc1)N1N=C(c2ccc(F)cc2)CC1c1ccc(F)cc1 (centres undefined)	2	/	0	/	-11	82*
O=C(NCCOc1ccc(F)cc1)c1ccccc1SCc1ccccc1	-8	11	0	28	11	35
Cc1ccc(-n2nc(CC#N)c(C#N)c2N)cc1	7	/	/	/	/	1
COc1ccc(CN(C)C[C@H]2OCCCC[C@H](C)Oc3ccc(NC(=O)Nc4ccc(C(F)(F)F)cc4)cc3C(=O)N([C@@H](C)CO)C[C@@H]2C)cc1	/	9	1	?	71*	106*
CCN(CC(=O)Nc1c(F)cccc1F)C(=O)CCc1ccc(OC)cc1	8	/	44*	-5	-12	-12
CCCC(=O)Nc1ccc2c(c1)C(=O)N(C)[C@H]1CC[C@@H](CC(=O)NCCc3ccccc3)O[C@H]1CO2	-5	6	0	/	0	-1
CN1C(=O)c2cc(NC(=O)c3ccccc3Cl)ccc2OC[C@@H]2O[C@H](CC(=O)NCC(F)(F)F)CC[C@H]21	14	/	0	10[16.7 µM]	2	-33
C[C@@H]1CN([C@@H](C)CO)C(=O)Cc2cc(NS(C)(=O)=O)ccc2O[C@H]1CN(C)CC1CC1	/	-7	0	2[16.7 µM]	0	5
COc1cccc(OCCSc2nc3ccccc3c(=O)[nH]2)c1	7	3	43*	-24	-15	-2
